GSH bead fluor = compound fluoresces at 488/530 nm on GSH beads. fluorescence (KMESF) at 10 µM. AID 1776. GSH beads flow cytometry, compound fluorescence 488/530 nm; hits give high values. actives 0.25% (n = 190,000); in the data active = fluorescence above about 89;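 note: glutathione beads carrying GST-tagged Bcl family fusion proteins plus one bare bead set; values are compound well signal with DMSO vehicle wells as background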
Avidin bead fluor = compound fluoresces at 488/530 nm on avidin beads. AID 1775. compound fluorescence 488/530 nm, flow cytometry; hits give high values. actives 0.38% (n = 220,000). fluorescence (KMESF) at 10 µM; in the data active = fluorescence above about 47
ABCB1 block = blocks JC-1 efflux by human ABCB1 transporter | CCRF-Adr cells, flow cytometry | AID 1326 | P08183 | inhibition, % at 6.6 µM | actives 0.067% (n = 190,000); in the data active = inhibition above about 40%;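 note: 0% = vehicle and 100% = reference inhibitor; higher value means more JC-1 retained so stronger ABCB1 efflux block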
PKD1 kinase inh = PKD1 (human) kinase inhibition; inhibition, % (test concentration not listed); PKD1 kinase fluorescence polarization assay; Q15139; AID 797; actives 0.056% (n = 200,000)
Target sequence (Q15139 whole entry, looked up): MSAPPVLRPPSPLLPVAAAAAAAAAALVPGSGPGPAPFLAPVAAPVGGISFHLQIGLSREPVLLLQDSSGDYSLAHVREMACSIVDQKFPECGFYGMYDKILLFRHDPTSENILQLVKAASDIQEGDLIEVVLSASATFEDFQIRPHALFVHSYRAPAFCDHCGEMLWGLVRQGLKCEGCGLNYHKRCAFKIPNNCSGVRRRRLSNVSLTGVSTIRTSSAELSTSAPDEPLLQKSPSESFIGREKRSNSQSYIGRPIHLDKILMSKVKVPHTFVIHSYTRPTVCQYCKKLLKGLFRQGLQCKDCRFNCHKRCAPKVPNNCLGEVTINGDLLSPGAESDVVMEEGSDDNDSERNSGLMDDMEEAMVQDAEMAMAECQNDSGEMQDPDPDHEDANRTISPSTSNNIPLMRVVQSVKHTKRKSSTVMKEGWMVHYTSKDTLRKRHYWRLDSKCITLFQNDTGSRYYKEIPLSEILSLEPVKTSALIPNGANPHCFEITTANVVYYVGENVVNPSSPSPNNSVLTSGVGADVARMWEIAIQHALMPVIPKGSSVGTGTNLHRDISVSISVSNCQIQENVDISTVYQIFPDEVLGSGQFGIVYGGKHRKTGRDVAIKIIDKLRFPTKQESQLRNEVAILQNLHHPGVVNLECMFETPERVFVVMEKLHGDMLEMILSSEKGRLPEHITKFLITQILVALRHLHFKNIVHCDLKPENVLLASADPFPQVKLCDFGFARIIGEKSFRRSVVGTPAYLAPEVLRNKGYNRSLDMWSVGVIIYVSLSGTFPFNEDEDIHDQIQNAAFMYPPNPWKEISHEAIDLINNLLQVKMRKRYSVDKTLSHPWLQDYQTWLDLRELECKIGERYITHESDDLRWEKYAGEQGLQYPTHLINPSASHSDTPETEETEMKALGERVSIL
Lmaj promast = reduces viability of Leishmania major promastigotes; resazurin fluorescence viability; inhibition, % at 10 µM; actives 9% (n = 200,000);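 note: promastigotes grown with compound for 44 hours at 28 °C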
ABCG2 inh = inhibitors of human ABCG2 transporter, ABCB1 counter-screen | Q9UNQ0 | IgMXP3 cells, JC-1 efflux, flow cytometry | inhibition, % at 6.6 µM | actives 0.1% (n = 190,000) | AID 1325;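 active = inhibition above 80%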;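 note: 0% = DMSO and 100% = nicardipine control wells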
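Test system: ABCG2 IgMXP3 and barcoded ABCB1 CCRF-Adr cell mix; Schedule: cells with compound and JC-1, 10 min at 25 °C, rotating, no wash; Technique: flow cytometry of retained JC-1 fluorescence; Measure: % inhibition of efflux relative to nicardipine and DMSO; Controls: nicardipine high and DMSO low controls.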
An asterisk follows results filed as active; x = no result given. The entries come from a sample that favours hits as a whole. Cut-off read from the data, not from the text of the source, unless noted: active = inhibition above about 50%; inactive = the rest.

SMILES | GSH bead fluor | Avidin bead fluor | ABCB1 block | PKD1 kinase inh | Lmaj promast | ABCG2 inh
Cc1cccc(-n2c(O)c(C=Nc3ccc(S(N)(=O)=O)cc3)c(=O)[nH]c2=O)c1 | 11 | 22 | 0 | -3 | -3 | 0
Cc1ccc(C(=O)N[C@@H](C)CN2C3=NC[C@@H](Cc4ccccc4)N3C[C@H]2Cc2ccc(O)cc2)cc1Br | 22 | -1 | 1 | -5 | 52* | 1
O=c1c2cc(Cl)cc(Cl)c2nc(CN2CCOCC2)n1-c1ccccc1F | 35 | 16 | 2 | -5 | 12 | 15
OCC1(CO)COC(c2cccnc2)N1 (configuration not stated) | 5 | 7 | 0 | -11 | -6 | 2
CC(C)NCC(O)c1ccc(C2CCCC2)cc1 (configuration not stated) | 6 | 1 | 0 | -7 | 92* | 0
CN1C(=O)C(=Cc2sc(=O)n(-c3ccccc3)c2N(C)C)C(=O)N(C)C1=O | x | 4 | x | x | x | x
OC1(c2ccccc2F)CC2CCC(C1)N2CCN1CCOCC1 (configuration not stated) | 37 | 3 | -1 | -14 | 52* | 2
COc1ccc(N/N=C/c2c(O)n(-c3cccc(C)c3)c(=O)[nH]c2=O)cc1 | 11 | 11 | 0 | 4 | 94* | -1
C=CCN(CC#CCOc1ccccc1OC)CC=C | 10 | 11 | 0 | -4 | 4 | 5
COc1ccc(C(=O)C2CCCN(C3CSCCSC3)C2)c(C)c1 (configuration not stated) | 21 | 11 | 2 | 1 | 97* | 5
C=CCN1C(=O)/C(=C/c2cc(C)n(-c3cccnc3)c2C)C(=O)NC1=S | 9 | 15 | -1 | -11 | 99* | -5
Nc1c2c(nc3sc4c(c13)CCCC4)CCCCC2 | 32 | 6 | -1 | 2 | 77* | 3
C1=C(CCNCc2ccccc2)CCCC1 | 41 | 13 | 0 | -9 | 73* | -1
Clc1ccccc1Nc1ncnc(-n2cccc2)n1 | 22 | 25 | 0 | -7 | -4 | 6
CC(=O)Nc1nnc(CCN(CCc2nnc(NC(C)=O)s2)[N+](=O)[O-])s1 | x | 7 | x | x | x | x
COc1ccc(O)c(CN2CCCC(C(=O)c3ccccc3SC)C2)c1 (configuration not stated) | 24 | 7 | 0 | -3 | 10 | 1
CCCc1[nH]nc2c1C1(C(=O)N(Cc3ccccc3)c3ccccc31)C(C(=O)OC)=C(N)O2 (configuration not stated) | 24 | 31 | 1 | -6 | 82* | 11
COc1cc(Br)cc(CN2CCN(C)CC2)c1O | 10 | 25 | 1 | -4 | 76* | 2
NP(=O)(Oc1ccc(Cl)cc1)Oc1ccc(Cl)cc1 | 15 | 10 | 2 | -1 | 9 | 9
CCN1C(=O)/C(=C\c2ccc([N+](=O)[O-])s2)C(=O)NC1=S | 12 | 8 | -1 | 0 | 99* | -5
Clc1ccc(C2NCCc3[nH]cnc32)cc1 (configuration not stated) | 13 | 16 | 0 | -1 | -2 | 0
CNc1cc(Cl)c2nonc2c1[N+](=O)[O-] | 12 | 10 | 0 | -5 | 75* | 10
Oc1ccc2c3c1O[C@H]1c4[nH]c5ccccc5c4C[C@@]4(O)C(C2)N(CC2CC2)CC[C@]314 | 66 | 7 | x | x | x | 1
O=P(O)(O)Cc1c(Cl)cccc1Cl | 21 | 11 | 4 | -9 | 5 | 8
CN1CCN(c2cc(N3CCCCCC3)c(F)cc2[N+](=O)[O-])CC1 | 2 | 14 | 2 | -5 | 99* | 11
SMILES | GSH bead fluor | Avidin bead fluor | ABCB1 block | PKD1 kinase inh | Lmaj promast | ABCG2 inh
C=CCN=C(SCC(=O)c1ccc(Cl)cc1)c1c(O)n(C)c(=O)n(C)c1=O | x | 8 | x | x | x | x
CCc1ccc(CN2CCN(Cc3cc(Br)ccc3O)CC2)cc1 | 15 | 12 | 1 | -3 | 81* | 0
Cc1ccc(CN2C(=O)CN=C(c3ccccc3)c3ccccc32)cc1 | 3 | 12 | 2 | -7 | 57* | 21
CN1C(=O)/C(=C\c2ccc(N3CCCCCC3)cc2)C(=O)NC1=S | x | 6 | x | x | x | x
CCOC(=O)C1(c2ccccc2)CCN(CC(=O)Nc2ccc(C)cc2)CC1 | 14 | 10 | 1 | -7 | 9 | 5
CCCCCCCSc1cc(OC)c(CCN(C)C)cc1OC | 14 | 29 | 0 | 2 | 100* | 1
COc1ccc(C(=O)Oc2cccc3cccnc23)cc1S(=O)(=O)N1CCOCC1 | 13 | 13 | 1 | 3 | 98* | 6
CCCCOc1ccc(CC2C(=O)N(C)C(=O)N(C)C2=O)cc1 | 35 | 2 | -3 | 3 | -10 | -5
Cc1ccccc1N1C(=O)NC(=O)/C(=C\c2cnn(-c3ccccc3)c2)C1=O | 9 | 5 | 0 | -3 | 0 | 1
CN(C)c1ccc(/C=C/C=C2/C(=O)NC(=O)N(c3ccccc3)C2=O)cc1 | 9 | 9 | 0 | -8 | 96* | 0
Cc1ncc(CN2CCCC(C(=O)c3cccc(OC(C)C)c3)C2)s1 (configuration not stated) | 13 | 10 | 0 | -7 | 89* | 0
NS(=O)(=O)c1ccc(N=Cc2c(O)n(C3CCCCC3)c(=O)n(C3CCCCC3)c2=O)cc1 | 8 | 11 | 0 | -7 | 65* | 0
COc1cc2c(cc1OC)C(C(=O)N(C)C1CCCCC1)C1CCCCN1C2=O (configuration not stated) | 5 | 14 | 2 | -6 | 59* | -3
COc1ccc(CCC(=O)N2CCC3(CC2)OCCO3)cc1 | 13 | 33 | 0 | -8 | -5 | 0
CC(=NCc1cccnc1)c1c(O)n(C2CCCCC2)c(=O)[nH]c1=O | 29 | 4 | -2 | -6 | 8 | 1
O=Cc1cn(Cc2cccc(F)c2)c2ccccc12 | 9 | 12 | 1 | -15 | 59* | 8
O=C1NC(=S)N(c2ccc(Cl)cc2)C(=O)/C1=C/N1CCN(C(=O)c2ccco2)CC1 | 27 | 31 | 0 | 2 | -2 | 0
CCCCCCOc1ccc(CN2CCN(CCO)CC2)cc1 | 10 | 20 | 1 | -17 | 99* | 4
COc1ccc(CNC(C)Cc2cccs2)cc1 (configuration not stated) | 15 | 10 | 0 | 2 | 77* | -1
CN1CCN(Cc2nc3ccccc3c(=O)[nH]2)CC1 | 14 | 6 | 0 | 4 | -1 | 1
COc1ccn(C)c(=O)c1C#N | 23 | 6 | 1 | 2 | -17 | 4
CN1CCN(CCOC2c3ccccc3CSc3ccc(Cl)cc32)CC1 (configuration not stated) | 17 | 12 | 1 | -3 | 99* | 9
CCCCCCN=C(C)c1c(O)n(Cc2ccccc2)c(=O)[nH]c1=O | 25 | 35 | 2 | -12 | 2 | 22
C=CCN1C(=O)NC(=O)/C(=C/c2ccc(OC)c(COc3ccc(NC(C)=O)cc3)c2)C1=O | x | 10 | x | x | x | x
